≈ marks a conversion by molar mass, not a printed value. Calls of active or inactive are those of the source. The rule behind the calls is not given here.
Columns and labels:
Adenosine receptor A2a = Adenosine receptor A2a (Homo sapiens, UniProt P29274); assay: Displacement of [3H]ZM241385 from human A2A receptor expressed in HEK293 cell membranes after 90 mins radioligand binding assay
Method in brief: (§1)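 Membranes from HEK-293 cells overexpressing the relevant human adenosine receptor subtype; all points in triplicate; Ki derived from 8-concentration IC50 curves.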

Homo sapiens = species: Homo sapiens; assay: Selectivity ratio of Ki for displacement of [3H]-MRS-1754 from human A2B receptor expressed in HEK293 cell membranes to Ki for displacement of [3H]ZM241385 from human A2A receptor expressed in HEK293 cell membranes
Method in brief: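 Radioligand binding used membranes from HEK-293 cells overexpressing each human adenosine receptor isoform. Points were run in triplicate, and 8-concentration IC50 curves were plotted to give Ki. The selectivity value is the Ki at the off-target isoform divided by the Ki at hA2A.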

[1] = Solubility of the compound at pH 7.4; type: physicochemical; details: buffer
Adenosine receptor A2b = target: T1, Adenosine receptor A2b (Homo sapiens, UniProt P29275); assay: Displacement of [3H]-MRS-1754 from human A2B receptor expressed in HEK293 cell membranes after 90 mins radioligand binding assay; method in brief: as §1
T1 sequence (P29275 whole entry): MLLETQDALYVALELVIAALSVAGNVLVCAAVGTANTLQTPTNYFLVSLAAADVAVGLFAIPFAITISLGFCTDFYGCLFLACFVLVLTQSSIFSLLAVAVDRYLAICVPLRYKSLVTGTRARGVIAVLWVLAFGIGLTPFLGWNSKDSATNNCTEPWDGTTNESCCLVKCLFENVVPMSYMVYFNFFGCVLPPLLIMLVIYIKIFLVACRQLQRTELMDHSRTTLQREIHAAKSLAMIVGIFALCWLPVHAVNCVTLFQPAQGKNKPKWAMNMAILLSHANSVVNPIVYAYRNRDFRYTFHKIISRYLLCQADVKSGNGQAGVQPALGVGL

[2] = target: T2, Adenosine receptor A3 (Homo sapiens) (UniProt P0DMS8); assay: Displacement of [3H]-HEMADO from human A3 receptor expressed in HEK293 cell membranes at 10 uM after 90 mins radioligand binding assay
T2 sequence (whole entry): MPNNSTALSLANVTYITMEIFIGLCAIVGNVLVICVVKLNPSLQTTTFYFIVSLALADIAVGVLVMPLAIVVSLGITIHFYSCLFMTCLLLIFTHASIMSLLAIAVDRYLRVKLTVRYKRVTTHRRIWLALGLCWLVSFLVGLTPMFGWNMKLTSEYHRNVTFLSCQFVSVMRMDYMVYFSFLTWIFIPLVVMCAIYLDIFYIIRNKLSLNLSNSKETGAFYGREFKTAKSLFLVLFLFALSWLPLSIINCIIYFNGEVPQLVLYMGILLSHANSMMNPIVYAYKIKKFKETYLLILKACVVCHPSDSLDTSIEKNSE
Method in brief: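 Membranes from HEK-293 cells overexpressing human A3 receptor; points in triplicate; highest concentration tested 10 µM.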

[3] = target: T3, Adenosine receptor A1 (Homo sapiens) (UniProt P30542); assay: Antagonist activity at human adenosine A1 receptor expressed in HEK293 cell membranes assessed as inhibition of CPA/forskolin-induced cAMP level at 10 uM pretreated for 15 mins followed by agonist addition for 15 mins and subsequent forskolin stimulation measured after 30 mins by HTRF assay; type: functional, cell-based
T3 sequence (whole entry): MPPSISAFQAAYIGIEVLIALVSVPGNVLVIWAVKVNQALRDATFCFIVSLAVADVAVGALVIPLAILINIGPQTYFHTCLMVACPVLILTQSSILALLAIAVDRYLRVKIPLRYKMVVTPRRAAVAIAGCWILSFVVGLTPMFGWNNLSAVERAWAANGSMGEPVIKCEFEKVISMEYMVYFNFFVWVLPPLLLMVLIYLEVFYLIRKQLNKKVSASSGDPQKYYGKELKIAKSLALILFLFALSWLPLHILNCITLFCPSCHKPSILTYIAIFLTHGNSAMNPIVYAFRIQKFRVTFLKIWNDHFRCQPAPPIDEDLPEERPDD
Method in brief: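 HTRF cAMP functional assay on the human receptor isoform, run in triplicate at 12 concentrations with a top concentration of 10 µM, in two independent experiments. Inhibition at 10 µM is recorded where no Ki could be derived.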

[4] = Metabolic stability in mouse liver microsomes assessed as metabolic rate; type: ADME, microsome
Method in brief: (§2)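 Liver microsomes (mouse, rat, dog, human) at 0.125 mg/mL protein; metabolic rate expressed as nmol/min/mg.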

[5] = Solubility of the compound at pH 4; type: physicochemical; details: buffer
[6] = Permeability across basolateral to apical side in human Caco2 cells; type: ADME, cell-based; details: caco-2
[7] = Protein binding in rat plasma; type: ADME, cell-free; details: read-out: PPB (converted)
[8] = Protein binding in dog plasma; type: ADME, cell-free, Canis lupus familiaris; details: read-out: PPB (converted)
Cytochrome P450 2C9 = Cytochrome P450 2C9 (Homo sapiens, UniProt P11712); assay: Inhibition of CYP2C9 (unknown origin); type: ADME
Sequence of Cytochrome P450 2C9 (P11712 whole entry): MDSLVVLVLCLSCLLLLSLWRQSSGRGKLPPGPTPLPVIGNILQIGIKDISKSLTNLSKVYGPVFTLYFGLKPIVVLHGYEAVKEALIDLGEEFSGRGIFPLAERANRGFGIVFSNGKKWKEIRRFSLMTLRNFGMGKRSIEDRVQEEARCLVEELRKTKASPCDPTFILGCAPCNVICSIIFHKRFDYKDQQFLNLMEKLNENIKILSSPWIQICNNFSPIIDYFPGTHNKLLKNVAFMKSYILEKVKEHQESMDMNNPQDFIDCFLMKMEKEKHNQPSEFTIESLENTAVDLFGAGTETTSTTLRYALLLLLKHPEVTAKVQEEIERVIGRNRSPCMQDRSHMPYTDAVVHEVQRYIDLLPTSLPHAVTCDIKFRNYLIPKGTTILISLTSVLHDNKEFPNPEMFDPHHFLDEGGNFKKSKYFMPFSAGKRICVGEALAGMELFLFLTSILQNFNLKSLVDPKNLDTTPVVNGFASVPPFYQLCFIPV

Cytochrome P450 2C19 = Cytochrome P450 2C19 (Homo sapiens, UniProt P33261); assay: Inhibition of CYP2C19 (unknown origin); type: ADME
Sequence of Cytochrome P450 2C19 (P33261 whole entry): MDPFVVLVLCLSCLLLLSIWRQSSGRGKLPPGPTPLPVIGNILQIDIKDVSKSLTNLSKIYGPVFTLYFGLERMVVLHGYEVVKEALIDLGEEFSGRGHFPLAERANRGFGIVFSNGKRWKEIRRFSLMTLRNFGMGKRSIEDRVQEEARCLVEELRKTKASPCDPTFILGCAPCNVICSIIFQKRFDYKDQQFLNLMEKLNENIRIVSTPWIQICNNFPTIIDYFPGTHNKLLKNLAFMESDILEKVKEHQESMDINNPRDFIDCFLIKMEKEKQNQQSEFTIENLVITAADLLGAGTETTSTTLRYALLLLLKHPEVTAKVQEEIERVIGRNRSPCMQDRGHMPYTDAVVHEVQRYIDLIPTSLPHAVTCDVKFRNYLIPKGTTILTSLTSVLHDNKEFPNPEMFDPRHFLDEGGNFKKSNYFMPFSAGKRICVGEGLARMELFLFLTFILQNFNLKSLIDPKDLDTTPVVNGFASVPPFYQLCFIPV

Cytochrome P450 2D6 = Cytochrome P450 2D6 (Homo sapiens, UniProt P10635); assay: Inhibition of CYP2D6 (unknown origin); type: ADME
Sequence of Cytochrome P450 2D6 (P10635 whole entry): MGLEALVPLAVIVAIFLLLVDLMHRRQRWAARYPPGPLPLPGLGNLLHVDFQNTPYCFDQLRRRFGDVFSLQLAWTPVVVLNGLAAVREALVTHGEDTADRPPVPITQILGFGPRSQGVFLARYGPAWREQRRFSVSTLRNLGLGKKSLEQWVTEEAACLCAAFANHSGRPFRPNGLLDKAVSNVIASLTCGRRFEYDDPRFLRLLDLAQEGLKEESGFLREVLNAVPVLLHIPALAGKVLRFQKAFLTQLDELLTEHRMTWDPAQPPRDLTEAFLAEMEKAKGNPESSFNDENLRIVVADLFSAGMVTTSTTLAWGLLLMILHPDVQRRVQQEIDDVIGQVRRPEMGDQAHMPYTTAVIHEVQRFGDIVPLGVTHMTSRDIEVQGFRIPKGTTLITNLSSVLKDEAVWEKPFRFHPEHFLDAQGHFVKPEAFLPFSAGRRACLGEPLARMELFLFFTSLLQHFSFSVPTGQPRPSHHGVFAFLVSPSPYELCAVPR

[9] = Volume of distribution at steady state in Wistar rat at 3 mg/kg, iv by LC-MS/MS analysis; type: ADME, organism-based; details: in vivo, read-out: Vdss
Method in brief: (§3)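 Male Wistar rats, n = 4; iv dose 3 mg/kg in 10% NMP, 10% Cremophor EL, acetate buffer pH 4.2 q.s.; values are means.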

[10] = Systemic clearance in Wistar rat at 3 mg/kg, iv by LC-MS/MS analysis; type: ADME, organism-based; details: in vivo; method in brief: as §3
[11] = Terminal half-life in Wistar rat at 3 mg/kg, iv by LC-MS/MS analysis; type: ADME, organism-based; details: in vivo, read-out: beta t1/2 (converted); method in brief: as §3
[12] = Tmax in Wistar rat at 10 mg/kg, po administered via gavage by LC-MS/MS analysis; type: ADME, organism-based; details: in vivo
Method in brief: (§4)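 Male Wistar rats, n = 4; oral dose 10 mg/kg as suspension in 1% Tween 80 with 0.5% w/v NaCMC; values are means.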

[13] = AUC (0 to t) in Wistar rat at 10 mg/kg, po administered via gavage by LC-MS/MS analysis; type: ADME, organism-based; details: in vivo
[14] = Oral bioavailability in Wistar rat at 10 mg/kg administered via gavage by LC-MS/MS analysis; type: ADME, organism-based; details: in vivo; method in brief: as §4
Rattus norvegicus = assay: Toxicity in 6-OHDA-lesioned Wistar rat model of parkinson's disease assessed as induction of dyskinesia at 0.3 to 3 mg/kg, po administered twice daily for 21 days; type: organism-based; details: in vivo, 504 h
Method in brief: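 6-OHDA-lesioned rats given oral test compound (0.3-3 mg/kg) with L-DOPA, repeated daily; abnormal involuntary movements scored; mean ± SEM, n=6-7.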

[15] = Metabolic stability in rat liver microsomes assessed as metabolic rate; type: ADME, microsome; method in brief: as §2
[16] = Metabolic stability in human liver microsomes assessed as metabolic rate; type: ADME, microsome; method in brief: as §2

Sequence of Adenosine receptor A2a (P29274 whole entry): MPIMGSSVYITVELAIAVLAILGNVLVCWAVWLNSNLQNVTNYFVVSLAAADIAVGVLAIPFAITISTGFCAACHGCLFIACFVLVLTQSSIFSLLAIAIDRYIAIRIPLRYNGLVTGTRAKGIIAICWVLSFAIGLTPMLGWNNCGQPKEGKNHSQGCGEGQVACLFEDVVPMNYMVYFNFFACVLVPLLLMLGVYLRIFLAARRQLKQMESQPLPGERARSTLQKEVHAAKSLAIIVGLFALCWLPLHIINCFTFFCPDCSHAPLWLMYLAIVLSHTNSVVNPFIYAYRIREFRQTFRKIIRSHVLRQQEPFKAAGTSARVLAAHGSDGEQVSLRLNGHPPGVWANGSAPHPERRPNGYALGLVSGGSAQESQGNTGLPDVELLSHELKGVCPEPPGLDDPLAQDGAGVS

Ki (Adenosine receptor A2a): 0.0015 µM
solubility [1]: 17 µM (≈ 9.67 µg/mL)
Ki (Adenosine receptor A2b): 5 µM
inhibition [2]: inactive
inhibition [3]: inactive
Drug metabolism [4]: 0.08 nmol/min/mg
solubility [5]: 486 µM (≈ 276 µg/mL)
permeability [6]: Permeable
fraction unbound [7]: 0.18
fraction unbound [8]: 0.22
IC50 (Cytochrome P450 2C9): > 10 µM
IC50 (Cytochrome P450 2C19): > 10 µM
IC50 (Cytochrome P450 2D6): > 10 µM
Vd [9]: 3.6 L/kg
clearance [10]: 2.7 L/h/kg
half-life [11]: 60 min
Tmax [12]: 48 min
AUC(0-t) [13]: 2200 nM·h
bioavailability [14]: 32%
Drug metabolism [15]: 0 nmol/min/mg
Drug metabolism [16]: 0.14 nmol/min/mg
SMILES: COCCOc1ccc(N2CCN(CCn3c(=O)n(C)c4c3nc(N)n3nc(-c5nccs5)nc43)CC2)cc1F
Ratio Ki (Homo sapiens): > 3000
Activity (Rattus norvegicus): Non-Toxic

Reference: ChEMBL document CHEMBL4190330, “Discovery of Potent and Selective A2A Antagonists with Efficacy in Animal Models of Parkinson's Disease and Depression” (ACS Med Chem Lett, 2017)
